“And” between values parts separate entries of the source, which are not always exact repeats. Identical values can stand only once.
Columns and labels:
[1] = Optical characterization of the ELP phase diagram; format: physicochemical; details: for Tt (observed transition temperature): 25 μM in PBS, turbidity at 350 nm, ramp 1 °C min−1, maximum first derivative of the curve; for slope of transition temperature vs log10 concentration / y-intercept of transition temperature vs log10 concentration: log-linear regression of Tt vs concentration, 5–100 μM in PBS, mean [95% CI]; for temperature of phase separation (Figure 2 legend, approximate): optical density as a function of temperature and concentration; for Property at 37 °C: state of the protein polymer at 37 °C (soluble / nanoparticle / coacervate)
Method in brief: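 Turbidity (350 nm) of protein polymer solutions in PBS was recorded as a function of temperature across several concentrations. Tt was the maximum of the first derivative of the curve. Observed Tt was reported at 25 μM. Slope and intercept came from log-linear regression, Tt = m Log₁₀[C_ELP] + b. Mean [95% CI].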

[2] = Dynamic light scattering: hydrodynamic radius and polydispersity; format: physicochemical; details: DLS; for nanoassembly by dynamic light scattering: below the transition temperature; for hydrodynamic radius at 37 °C: filtered through 0.2 μm cellulose acetate; for hydrodynamic radius retained below the transition temperature: 25 μM in PBS (Discussion); for temperature up to which the nanoparticles are stable: 4 to 60 °C in 1 °C increments
Method in brief: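 Test protein polymers at 25 μM in PBS, passed through 0.2 μm cellulose acetate filters, spun at 4 °C, 1200 rpm to clear air bubbles, and overlaid with mineral oil against evaporation. Hydrodynamic radius and polydispersity were read on a DLS plate reader from 4 to 60 °C in 1 °C steps.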

[3] = Negative and cryogenic transmission electron microscopy of nanoparticles; format: physicochemical; details: average ± 95% confidence interval
Method in brief: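 Samples at 25 μM, unfiltered or 0.2 μm filtered. Negative TEM used carbon-coated copper grids, excess wicked off, 2 wt% aqueous uranyl acetate stain, 100 kV. Cryo-TEM used plasma-treated lacey carbon grids plunged into liquid-nitrogen-cooled ethane, 80 kV. Sizes were averaged over three fields (>50 particles/image TEM; 20 cryo-TEM). Bilayer thickness was taken at three points per vesicle circumference. Mean ± 95% CI.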

[4] = set-up: species or system rats; details: rat, in vivo

Substance: G(VPGAG)192Y [A192]
- Tt (observed transition temperature) [1]: 61.9 °C
- slope of transition temperature vs log10 concentration [1]: −9.2 °C/log10(μM)
- y-intercept of transition temperature vs log10 concentration [1]: 74.9 °C
- temperature of phase separation (Figure 2 legend, approximate) ([1]; PBS): ~60 °C
- Property at 37 °C ([1]; PBS): soluble
- nanoassembly by dynamic light scattering ([2]; 25 μM in PBS): do not exhibit any signs of nanoassembly
- hydrodynamic radius at 37 °C ([2]; 25 μM in PBS, 37 °C): 5 nm

Substance: G(VPGVG VPGAG VPGAG)64Y [V2A192]
- Tt (observed transition temperature) [1]: 47.2 °C
- slope of transition temperature vs log10 concentration [1]: −5.8 °C/log10(μM)
- y-intercept of transition temperature vs log10 concentration [1]: 55.9 °C
- temperature of phase separation (Figure 2 legend, approximate) ([1]; PBS): around 47 °C
- Property at 37 °C ([1]; PBS): soluble
- nanoassembly by dynamic light scattering ([2]; 25 μM in PBS): do not exhibit any signs of nanoassembly
- hydrodynamic radius at 37 °C ([2]; 25 μM in PBS, 37 °C): 5 nm

Substance: MDWFKAFYDKVAEKFKEAFGLVPRGS G(VPGAG)192Y [L4F-A192]
- nanoparticle radius, negative TEM, unfiltered ([3]; 25 μM, 2 % uranyl acetate stain, unfiltered): 41 ± 16 nm
- vesicle radius, cryo-TEM, filtered ([3]; 25 μM, filtered through 0.2 μm): 43 ± 17 nm and 43 nm
- vesicle radius, cryo-TEM, unfiltered ([3]; 25 μM, unfiltered): 36 ± 13 nm
- membrane thickness, cryo-TEM, filtered ([3]; 0.2 um filtered, n = 8): 6.8 ± 0.7 nm and 6.8 nm
- membrane (wall) thickness, cryo-TEM, unfiltered ([3]; unfiltered, n = 18): 8.4 ± 1.3 nm and 8.4 nm
- Tt (observed transition temperature) [1]: 45.8 °C
- depression of transition temperature below the parent ELP ([1]; at 25 μM): 14 °C
- temperature of phase separation / transition temperature ([1]; at 25 μM, optical density, PBS): above 47 °C
- slope of transition temperature vs log10 concentration [1]: −2.6 °C/log10(μM)
- y-intercept of transition temperature vs log10 concentration [1]: 49.6 °C
- Property at 37 °C ([1]; PBS): nanoparticle
- hydrodynamic radius retained below the transition temperature [2]: 50 nm
- temperature up to which the nanoparticles are stable ([2]; 25 μM in PBS): 46 °C
- polydispersity ([2]; 25 μM in PBS, 37 °C): 9 nm
- nanoassembly by dynamic light scattering ([2]; 25 μM in PBS): form nanoparticles
- hydrodynamic radius at 37 °C ([2]; 25 μM in PBS, 37 °C): 50 nm and ~50 nm
- Plasma clearance, CLp [4]: 0.37 mL/min
- Volume of distribution, V0 [4]: 26 mL
- plasma half-life (approximate) [4]: approximately 1 hr
- volume of distribution relative to free L4F peptide [4]: approximately twice

Substance: MDWFKAFYDKVAEKFKEAFGLVPRGS G(VPGVG VPGAG VPGAG)64Y [L4F-V2A192]
- Tt (observed transition temperature) [1]: 34.3 °C
- slope of transition temperature vs log10 concentration [1]: −1.3 °C/log10(μM)
- y-intercept of transition temperature vs log10 concentration [1]: 36.2 °C
- temperature of phase separation (Figure 2 legend, approximate) ([1]; PBS): about 34 °C
- hydrodynamic radius retained below the transition temperature [2]: 42 nm
- temperature up to which the nanoparticles are stable ([2]; 25 μM in PBS): 34 °C
- nanoassembly by dynamic light scattering ([2]; 25 μM in PBS): form nanoparticles
- hydrodynamic radius at 37 °C ([2]; 25 μM in PBS, 37 °C): 42 nm and ~50 nm

Substance: Met-Asp-Trp-Phe-Lys-Ala-Phe-Tyr-Asp-Lys-Val-Ala-Glu-Lys-Phe-Lys-Glu-Ala-Phe-Leu-FITC [Free L4F, reference compound]
- Plasma clearance, CLp [4]: 0.12 mL/min
- Volume of distribution, V0 [4]: 12 mL

Reference: paper PMC4327866 (Journal of controlled release : official journal of the …, 2014)
